Reference: ChEMBL document CHEMBL1136261, “Novel inhibitors of neuronal nitric oxide synthase with potent antioxidant properties” (Bioorg Med Chem Lett, 2003)

What was measured:
Rattus norvegicus [1] = species: Rattus norvegicus; experiment: Antioxidant potency of compound was assessed for their ability to inhibit [Fe2+] induced lipid peroxidation in rat brain microsomes; format: functional
Nitric oxide synthase 1 [2] = target: T1, Nitric oxide synthase 1 (Rattus norvegicus, UniProt P29476); experiment: Inhibitory concentration tested against neuronal nitric oxide synthase (nNOS ) from rat cerebellum; Not active; format: tissue-based
Procedure, shortened: (§1)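 NOS activity measured as enzymatic conversion of [3H]L-arginine into [3H]L-citrulline; inhibition taken as the reduction of this conversion. Both constitutive isoforms (neuronal and endothelial) were assayed, and the nNOS/eNOS selectivity was calculated from the two results.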

Nitric oxide synthase 3 [3] = target: T2, Nitric oxide synthase 3 (Bos taurus, UniProt P29473); experiment: Inhibitory concentration tested against bovine endothelial nitric oxide synthase (eNOS); Not active; procedure, shortened: as §1
T2 sequence (P29473 whole entry): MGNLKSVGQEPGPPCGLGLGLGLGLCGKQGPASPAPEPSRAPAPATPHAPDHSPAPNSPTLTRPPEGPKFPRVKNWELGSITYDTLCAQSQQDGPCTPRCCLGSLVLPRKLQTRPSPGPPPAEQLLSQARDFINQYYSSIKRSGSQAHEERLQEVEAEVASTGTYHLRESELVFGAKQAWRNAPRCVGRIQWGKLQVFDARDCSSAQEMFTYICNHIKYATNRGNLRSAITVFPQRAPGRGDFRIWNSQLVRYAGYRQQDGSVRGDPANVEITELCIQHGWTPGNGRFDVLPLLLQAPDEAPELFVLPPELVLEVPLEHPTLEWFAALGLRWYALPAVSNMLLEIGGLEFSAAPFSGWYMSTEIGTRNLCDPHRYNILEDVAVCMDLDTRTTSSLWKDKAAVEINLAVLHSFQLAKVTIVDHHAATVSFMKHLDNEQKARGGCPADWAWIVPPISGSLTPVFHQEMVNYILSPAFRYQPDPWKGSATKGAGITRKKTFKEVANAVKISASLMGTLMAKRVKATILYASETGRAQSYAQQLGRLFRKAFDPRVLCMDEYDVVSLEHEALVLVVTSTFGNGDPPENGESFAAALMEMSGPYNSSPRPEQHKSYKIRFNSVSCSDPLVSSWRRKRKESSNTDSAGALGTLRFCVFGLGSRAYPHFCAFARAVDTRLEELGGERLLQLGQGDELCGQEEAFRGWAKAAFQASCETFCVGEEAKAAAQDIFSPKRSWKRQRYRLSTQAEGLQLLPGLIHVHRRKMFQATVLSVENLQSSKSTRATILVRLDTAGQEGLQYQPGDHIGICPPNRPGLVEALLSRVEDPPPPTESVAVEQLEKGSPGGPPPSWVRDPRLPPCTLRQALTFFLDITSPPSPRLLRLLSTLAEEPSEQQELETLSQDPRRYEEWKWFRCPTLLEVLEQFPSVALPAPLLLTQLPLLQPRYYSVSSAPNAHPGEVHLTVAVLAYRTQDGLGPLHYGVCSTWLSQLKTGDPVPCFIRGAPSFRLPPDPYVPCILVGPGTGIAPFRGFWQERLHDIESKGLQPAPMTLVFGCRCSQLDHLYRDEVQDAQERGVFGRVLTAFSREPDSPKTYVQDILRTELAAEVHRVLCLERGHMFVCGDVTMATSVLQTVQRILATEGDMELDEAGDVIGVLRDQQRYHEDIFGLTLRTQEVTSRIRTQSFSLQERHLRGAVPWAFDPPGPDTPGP

[4] = target: T3, Nitric oxide synthase 3 (Bos taurus) (UniProt P29473); experiment: Selectivity ratio for inhibition of Endothelial Nitric oxide synthase to that of Neuronal Nitric oxide synthase in rat
T3 sequence (whole entry): T2 sequence (P29473 whole entry)
Procedure, shortened: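 Ratio of inhibitory activity on the two constitutive NOS isoforms, eNOS and nNOS. Inhibition on each isoform was measured as the effect on NOS conversion of [3H]L-arginine to [3H]L-citrulline.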

Nitric oxide synthase 3 [5] = target: T2, Nitric oxide synthase 3; experiment: Inhibitory concentration tested against bovine endothelial nitric oxide synthase (eNOS); procedure, shortened: as §1
Nitric oxide synthase 1 [6] = target: T1, Nitric oxide synthase 1; experiment: Inhibitory concentration tested against neuronal nitric oxide synthase (nNOS ) from rat cerebellum; format: tissue-based
Rattus norvegicus [7] = species: Rattus norvegicus; experiment: Antioxidant potency of compound was assessed for their ability to inhibit [Fe2+] induced lipid peroxidation in rat brain microsomes; Not active; format: functional

T1 sequence (P29476 whole entry, canonical isoform): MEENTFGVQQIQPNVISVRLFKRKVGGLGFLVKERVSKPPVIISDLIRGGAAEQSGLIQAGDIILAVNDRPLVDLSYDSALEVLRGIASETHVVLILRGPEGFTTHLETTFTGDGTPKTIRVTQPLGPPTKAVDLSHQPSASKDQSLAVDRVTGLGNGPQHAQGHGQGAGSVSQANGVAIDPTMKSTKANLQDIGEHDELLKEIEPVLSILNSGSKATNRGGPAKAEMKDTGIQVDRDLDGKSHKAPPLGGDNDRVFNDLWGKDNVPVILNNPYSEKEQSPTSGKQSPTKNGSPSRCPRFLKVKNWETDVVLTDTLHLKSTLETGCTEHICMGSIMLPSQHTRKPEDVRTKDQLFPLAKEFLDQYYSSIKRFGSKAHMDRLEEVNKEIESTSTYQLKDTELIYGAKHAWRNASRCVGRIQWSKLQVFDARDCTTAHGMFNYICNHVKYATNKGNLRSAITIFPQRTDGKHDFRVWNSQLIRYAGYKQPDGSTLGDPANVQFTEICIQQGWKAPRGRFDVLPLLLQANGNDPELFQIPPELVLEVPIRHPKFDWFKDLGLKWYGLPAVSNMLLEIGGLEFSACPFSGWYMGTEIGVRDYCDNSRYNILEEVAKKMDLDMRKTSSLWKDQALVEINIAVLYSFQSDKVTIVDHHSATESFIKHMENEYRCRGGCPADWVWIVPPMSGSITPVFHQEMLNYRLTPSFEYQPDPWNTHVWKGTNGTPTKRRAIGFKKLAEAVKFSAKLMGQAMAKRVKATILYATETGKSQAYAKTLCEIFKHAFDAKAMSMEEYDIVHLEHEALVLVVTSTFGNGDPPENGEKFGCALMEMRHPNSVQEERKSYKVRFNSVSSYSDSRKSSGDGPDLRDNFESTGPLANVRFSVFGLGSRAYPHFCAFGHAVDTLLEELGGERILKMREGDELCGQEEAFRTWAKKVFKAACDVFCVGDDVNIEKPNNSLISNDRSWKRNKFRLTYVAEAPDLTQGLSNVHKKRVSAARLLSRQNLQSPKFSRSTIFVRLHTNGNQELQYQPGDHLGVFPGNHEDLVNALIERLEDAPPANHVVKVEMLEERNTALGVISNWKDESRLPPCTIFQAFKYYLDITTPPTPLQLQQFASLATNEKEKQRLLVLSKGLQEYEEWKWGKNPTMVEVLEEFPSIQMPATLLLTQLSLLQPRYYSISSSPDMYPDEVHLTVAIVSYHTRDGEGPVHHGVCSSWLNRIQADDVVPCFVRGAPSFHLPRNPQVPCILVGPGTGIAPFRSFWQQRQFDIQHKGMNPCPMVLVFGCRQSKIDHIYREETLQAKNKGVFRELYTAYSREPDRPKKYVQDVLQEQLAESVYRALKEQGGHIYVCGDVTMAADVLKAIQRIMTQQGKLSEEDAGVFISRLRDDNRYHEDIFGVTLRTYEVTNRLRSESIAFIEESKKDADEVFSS

Structure (SMILES)	IC50 (Rattus norvegicus [1])	IC50 (Nitric oxide synthase 1 [2])	IC50 (Nitric oxide synthase 3 [3])	Selectivity ratio [4]	IC50 (Nitric oxide synthase 3 [5])	IC50 (Nitric oxide synthase 1 [6])	IC50 (Rattus norvegicus [7])
Cc1cc(C(C)(C)C)c(O)c(C(C)(C)C)c1 [BUTYLATED HYDROXYTOLUENE]	32.5 µM	Not Active	Not Active	–	–	–	–
CC(C)(C)c1cc(CCCNCc2cccc(NC(=N)c3cccs3)c2)cc(C(C)(C)C)c1O	0.4 µM	–	–	10.4	4.9 µM	0.47 µM	–
Cl.Cl.Cl.N=C(Nc1ccc(CCNCc2cccc(Cl)c2)cc1)c1cccs1	–	–	–	60	7.2 µM	0.12 µM	Not Active
N/C(=N/c1ccc(N)cc1)c1cccs1	–	–	–	> 5.5	> 100 µM	18 µM	–
CC(C)c1cc(CCCNCc2cccc(NC(=N)c3cccs3)c2)cc(C(C)C)c1O	0.4 µM	–	–	67.5	8.1 µM	0.12 µM	–
N=C(Nc1cccc(CN)c1)c1cccs1	–	–	–	484	24.2 µM	0.05 µM	–
N=C(Nc1ccccc1)c1cccs1	–	–	–	6.3	13.9 µM	2.2 µM	–
CC(C)(C)c1cc(CNCc2cccc(NC(=N)c3cccs3)c2)cc(C(C)(C)C)c1O	4.9 µM	–	–	9.8	15.7 µM	1.6 µM	–
N=C(Nc1ccc(CN)cc1)c1cccs1	–	–	–	195	37.1 µM	0.2 µM	–
N=C(Nc1ccc(CCN)cc1)c1cccs1	–	–	–	312	25 µM	0.08 µM	–
CC(C)(C)c1cc(CCNCc2cccc(NC(=N)c3cccs3)c2)cc(C(C)(C)C)c1O	2.4 µM	–	–	11.1	–	–	–
CC(C)(C)c1cc(CCNCc2cccc(N=C(N)c3cccs3)c2)cc(C(C)(C)C)c1O	–	–	–	–	15.5 µM	1.4 µM	–
